According to ChEMBL document CHEMBL2057165, “Synthesis and antiviral properties of novel 7-heterocyclic substituted 7-deaza-adenine nucleoside inhibitors of Hepatitis C NS5B polymerase” (Bioorg Med Chem, 2012):

Experiments:
[1] = Inhibition of Hepatitis C virus NS5B polymerase; set-up: species or system Hepacivirus hominis
Procedure, shortened: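 Nucleoside triphosphates tested in an NS5B polymerization assay on a heteromeric RNA template; IC50 given as mean of ≥3 experiments, SD within 20%.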

Hepatitis C virus = assay: Antiviral activity against Hepatitis C virus genotype 1b infected in human HBI10A cells assessed as inhibition of viral replication in presence of 10% FBS; format: functional, organism-based, Hepacivirus hominis
Procedure, shortened: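 HBI10A hepatoma cells stably carrying a genotype 1b subgenomic bicistronic HCV replicon; EC50 measured in the presence of 10% fetal bovine serum; mean of ≥3 experiments, SD within 20%.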

[2] = Oral bioavailability in Wistar Han rat at 1 mg/kg; format: ADME, organism-based; conditions: in vivo
Procedure, shortened: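 Pharmacokinetics in Wistar Han rats after 1 mg/Kg given intravenously and orally; parent nucleoside followed in plasma to derive clearance, volume of distribution and oral bioavailability (F).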

Nucleic Acid = assay: Ratio of drug level in nucleotide triphosphate level in liver to parent compound level in plasma in Wistar Han rat at 20 mg/kg, iv measured after 3 to 12 hrs; format: ADME, organism-based; set-up: dose 20 mg/kg, route intravenous; conditions: in vivo
Procedure, shortened: (§1)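 Wistar Han rats given 20 mg/Kg intravenously; NTP in liver measured up to 12 h after dosing, at 3, 6 and 12 h (nmol/g); parent nucleoside measured in plasma, and liver NTP/plasma nucleoside ratio computed at each timepoint.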

Liver [3] = assay: Drug uptake in Wistar Han rat liver assessed as nucleotide triphosphate level per gram of tissue at 20 mg/kg, po measured after 12 hrs; format: ADME, organism-based; set-up: dose 20 mg/kg, route oral; conditions: in vivo
Procedure, shortened: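 Wistar Han rats dosed orally at 20 mg/Kg; NTP in liver measured 12 h after dosing, in nmol/g.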

Liver [4] = assay: Drug uptake in Wistar Han rat liver assessed as nucleotide triphosphate level per gram of tissue at 20 mg/kg, iv measured after 6 hrs; format: ADME, organism-based; set-up: dose 20 mg/kg, route intravenous; conditions: in vivo; procedure, shortened: as §1
Liver [5] = assay: Drug uptake in Wistar Han rat liver assessed as nucleotide triphosphate level per gram of tissue at 20 mg/kg, iv measured after 12 hrs; format: ADME, organism-based; set-up: dose 20 mg/kg, route intravenous; conditions: in vivo; procedure, shortened: as §1
Liver [6] = assay: Drug uptake in Wistar Han rat liver assessed as nucleotide triphosphate level per gram of tissue at 20 mg/kg, iv measured after 3 hrs; format: ADME, organism-based; set-up: dose 20 mg/kg, route intravenous; conditions: in vivo; procedure, shortened: as §1
[7] = Prodrug activation in hamsters liver assessed as NTP formation at 10 mg/kg; format: organism-based; set-up: dose 10 mg/kg; conditions: cricetinae, in vivo
Procedure, shortened: (§2)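 Prodrug dosed at 10 mg/Kg in hamster; liver analysed for NTP and NMP species.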

[8] = Prodrug activation in hamsters liver assessed as NMP formation at 10 mg/kg; format: organism-based; set-up: dose 10 mg/kg; conditions: cricetinae, in vivo; procedure, shortened: as §2
[9] = Inhibition of human DNA polymerase gamma
[10] = Inhibition of human DNA polymerase alpha
[11] = Inhibition of human DNA polymerase beta

SMILES	IC50 [1] [µM]	EC50 (Hepatitis C virus) [µM]	further results
C[C@@]1(O)[C@H](O)[C@@H](COP(=O)(O)OP(=O)(O)OP(=O)(O)O)O[C@H]1n1ccc2c(N)ncnc21	0.1	–	–
Cn1cc(-c2cn([C@@H]3O[C@H](COP(=O)(O)OP(=O)(O)OP(=O)(O)O)[C@@H](O)[C@@]3(C)O)c3ncnc(N)c23)nn1	8.4	–	–
C[C@@]1(O)[C@H](O)[C@@H](CO)O[C@H]1n1ccc2c(N)ncnc21 [BETA-2'-C-METHYL-7-DEAZA-ADENOSINE]	–	0.3	–
C[C@@]1(O)[C@H](O)[C@@H](COP(=O)(O)OP(=O)(O)OP(=O)(O)O)O[C@H]1n1cc(-c2nnco2)c2c(N)ncnc21	> 95	–	–
C[C@@]1(O)[C@H](O)[C@@H](CO)O[C@H]1n1cc(-c2ncon2)c2c(N)ncnc21	–	1.9	bioavailability [2]: 14.7%; Ratio (Nucleic Acid): 20; Drug uptake (Liver [3]): 0.4 nmol/g; Drug uptake (Liver [4]): 3.9 nmol/g; Drug uptake (Liver [5]): 0.5 nmol/g; Drug uptake (Liver [6]): 11.9 nmol/g
CCOC(=O)[C@@H](C)NP(=O)(OC[C@H]1O[C@@H](n2cc(-c3ccn[nH]3)c3c(N)ncnc32)[C@](C)(F)[C@@H]1O)Oc1ccccc1 (stereo partly drawn)	–	> 50	Drug metabolism [7]: Not Active; Drug metabolism [8]: Active
C[C@@]1(F)[C@H](O)[C@@H](COP(=O)(O)OP(=O)(O)OP(=O)(O)O)O[C@H]1n1cc(-c2ncon2)c2c(N)ncnc21	0.4	–	–
C[C@@]1(F)[C@H](O)[C@@H](COP(=O)(O)OP(=O)(O)OP(=O)(O)O)O[C@H]1n1cc(-c2ccn[nH]2)c2c(N)ncnc21	0.07	–	IC50 [9]: > 10 µM; IC50 [10]: > 10 µM; IC50 [11]: > 10 µM
Cc1noc(-c2cn([C@@H]3O[C@H](CO)[C@@H](O)[C@@]3(C)O)c3ncnc(N)c23)n1	–	42	–
C[C@@]1(O)[C@H](O)[C@@H](COP(=O)(O)OP(=O)(O)OP(=O)(O)O)O[C@H]1n1cc(-c2cn[nH]c2)c2c(N)ncnc21	8.4	–	–
CCOC(=O)[C@@H](C)NP(=O)(OC[C@H]1O[C@@H](n2cc(-c3ccn[nH]3)c3c(N)ncnc32)[C@](C)(O)[C@@H]1O)Oc1ccccc1 (stereo partly drawn)	–	1.8	–
C[C@@]1(O)[C@H](O)[C@@H](CO)O[C@H]1n1cc(-c2ncco2)c2c(N)ncnc21	–	7.8	–
C[C@@]1(F)[C@H](O)[C@@H](COP(=O)(O)OP(=O)(O)OP(=O)(O)O)O[C@H]1n1cc(-c2ncco2)c2c(N)ncnc21	0.3	–	–
C[C@@]1(O)[C@H](O)[C@@H](COP(=O)(O)OP(=O)(O)OP(=O)(O)O)O[C@H]1n1cc(-c2ncco2)c2c(N)ncnc21	0.5	–	–
Cc1noc(-c2cn([C@@H]3O[C@H](COP(=O)(O)OP(=O)(O)OP(=O)(O)O)[C@@H](O)[C@@]3(C)O)c3ncnc(N)c23)n1	8.4	–	–
C[C@@]1(F)[C@H](O)[C@@H](CO)O[C@H]1n1cc(-c2ccn[nH]2)c2c(N)ncnc21	–	35	–
C[C@@]1(F)[C@H](O)[C@@H](CO)O[C@H]1n1cc(-c2ncco2)c2c(N)ncnc21	–	37	–
C[C@@]1(O)[C@H](O)[C@@H](COP(=O)(O)OP(=O)(O)OP(=O)(O)O)O[C@H]1n1cc(-c2cc[nH]n2)c2c(N)ncnc21	0.1	–	IC50 [9]: > 10 µM; IC50 [10]: > 10 µM; IC50 [11]: > 10 µM
Cn1cc(-c2cn([C@@H]3O[C@H](CO)[C@@H](O)[C@@]3(C)O)c3ncnc(N)c23)nn1	–	42	–
C[C@@]1(O)[C@H](O)[C@@H](CO)O[C@H]1n1cc(-c2nnco2)c2c(N)ncnc21	–	46	–
C[C@@]1(O)[C@H](O)[C@@H](COP(=O)(O)OP(=O)(O)OP(=O)(O)O)O[C@H]1n1cc(-c2ncon2)c2c(N)ncnc21	0.5	–	IC50 [9]: > 10 µM; IC50 [10]: > 10 µM; IC50 [11]: > 10 µM
C[C@@]1(O)[C@H](O)[C@@H](COP(=O)(O)OP(=O)(O)OP(=O)(O)O)O[C@H]1n1cc(-c2ncccn2)c2c(N)ncnc21	12	–	–
C[C@@]1(F)[C@H](O)[C@@H](CO)O[C@H]1n1cc(-c2ncon2)c2c(N)ncnc21	–	41	–
C[C@@]1(O)[C@H](O)[C@@H](CO)O[C@H]1n1cc(-c2ncccn2)c2c(N)ncnc21	–	> 100	–
C[C@@]1(O)[C@H](O)[C@@H](CO)O[C@H]1n1cc(-c2cn[nH]c2)c2c(N)ncnc21	–	30	–
C[C@@]1(O)[C@H](O)[C@@H](CO)O[C@H]1n1cc(-c2cc[nH]n2)c2c(N)ncnc21	–	> 100	–
